Source: PubChem BioAssay (several laboratories)
FXIIa inh = factor XIIa (human) inhibition; purified FXIIa, Boc-QGR-AMC fluorogenic substrate, 2 h; inhibition, % at 5 µM; 220,000 compounds, 0.3% hits; AID 800; P00748; in the data active = inhibition above about 40%;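 also: 0% = enzyme with no compound and 100% = blank without enzyme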
Target sequence (P00748 20-372 limits assumed): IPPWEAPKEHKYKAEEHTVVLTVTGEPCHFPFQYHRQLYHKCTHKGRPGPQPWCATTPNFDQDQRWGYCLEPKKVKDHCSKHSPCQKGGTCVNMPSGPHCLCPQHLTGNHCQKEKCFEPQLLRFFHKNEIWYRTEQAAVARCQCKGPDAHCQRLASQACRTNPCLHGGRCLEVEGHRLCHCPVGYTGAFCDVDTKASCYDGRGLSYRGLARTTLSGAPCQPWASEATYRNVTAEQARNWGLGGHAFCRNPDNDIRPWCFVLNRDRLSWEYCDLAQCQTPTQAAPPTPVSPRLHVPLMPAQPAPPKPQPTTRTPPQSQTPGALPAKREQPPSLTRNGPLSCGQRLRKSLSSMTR
Target sequence (P00748 373-615 limits assumed): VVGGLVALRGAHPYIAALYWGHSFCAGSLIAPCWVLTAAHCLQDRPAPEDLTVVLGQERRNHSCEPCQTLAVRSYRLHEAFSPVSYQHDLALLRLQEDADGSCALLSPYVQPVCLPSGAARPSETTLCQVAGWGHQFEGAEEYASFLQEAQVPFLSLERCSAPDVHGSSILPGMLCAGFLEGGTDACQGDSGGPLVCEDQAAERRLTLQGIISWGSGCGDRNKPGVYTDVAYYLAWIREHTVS
Thrombin inh = inhibitors of human thrombin; alpha-thrombin, Boc-VPR-AMC fluorogenic substrate cleavage; inhibition, % at 5 µM; 220,000 compounds, 0.26% hits; AID 1046;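 active = inhibition at or above 40%; inactive = inhibition below 40%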;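 also: 0% = enzyme with no compound and 100% = wells without enzyme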
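signal = AMC fluorescence, 355/460 nm | material = human alpha-thrombin enzyme | control set = enzyme without compound as high, wells lacking enzyme as low | times = reaction at room temperature | read-out basis = percent inhibition scaled between no-compound controls and no-enzyme blanks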
KLK5 inh = blocks human kallikrein 5 protease activity. Q9Y337. recombinant hK5, fluorogenic AMC substrate cleavage. inhibition, % at 5 µM. 210,000 compounds, 0.59% hits;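 active = inhibition of 40% or more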;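 also: 0% = enzyme controls without compound and 100% = no-enzyme blanks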
FXIa inh = inhibitors of human coagulation factor XIa | P03951 | purified FXIa, Boc-Glu-Ala-Arg-AMC fluorogenic substrate | inhibition, % at 5 µM | 220,000 compounds, 0.14% hits | AID 798;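 active = inhibition of at least 40%; inactive = inhibition below 40%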;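 also: fluorescence of freed AMC excited at 355 nm; 0% = enzyme without compound and 100% = no enzyme blank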
Calpain2 inh = inhibitors of pig calpain II. 220,000 compounds, 0.37% hits. purified calpain II, fluorogenic peptide substrate, 30 min. inhibition, % at 16 µM;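 active = inhibition above about 50%, limit read from the data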
Numbers without * were called inactive; nt = not tested or not shown. This is a sample that favours compounds with a hit; in the whole collection about 1.4% have one here.

SMILES	FXIIa inh	Thrombin inh	KLK5 inh	FXIa inh	Calpain2 inh
Cc1ccc(NC2c3ncccc3C(=O)N2c2ccccc2C)cc1C (stereo unspecified)	13.3	4.5	46.7*	-1.4	20.0
[NH-]c1ncnc2c1N=C[N+]2=CC=CCO	7.2	-6.7	-2.5	2.1	-7.2
Cc1cccc(NC(=O)CSCc2c(C)noc2C)c1C	56.1*	0.2	7.9	34.6	23.7
O=C(CCc1ccccc1)N1CCN(c2ccc(F)cc2)CC1	-1.3	-10.6	-5.1	-3.9	9.1
CC(C)CCN(C(=S)NC(=O)C1CCCCC1)c1c(N)n(Cc2ccccc2)c(=O)[nH]c1=O	16.7	13.3	10.0	8.5	63.7*
CN(c1ccc(C(=O)NCc2ccccc2)cc1)S(C)(=O)=O	23.4	25.4	40.1*	6.2	6.3
Cc1c(Cl)cccc1Nc1nc(N)nc(CSC(=S)N2CCOCC2)n1	11.4	-0.9	-6.1	-4.3	-1.6
CCCCNC(=O)COC(=O)c1cc(C)oc1C	nt	-6.2	0.8	-2.4	-20.7
Cc1ccccc1OCC1CNC(=O)O1 (stereo unspecified)	4.5	-11.7	-2.8	-2.0	-9.4
Cc1ccc(C(=O)Cn2nnc(-c3cccs3)n2)cc1	4.0	-2.0	-0.2	-1.3	-20.5
Cc1nn(Cc2ccc(C(=O)Nc3nccs3)cc2)c(C)c1Cl	25.2	104.2*	44.2*	13.2	-14.9
NS(=O)(=O)c1ccc(NC(=S)NCc2ccc(Cl)cc2)cc1	-4.0	-4.0	-21.1	-13.4	56.0*
CC(C)(C)SCCNC(=O)CN(c1ccc(F)cc1)S(=O)(=O)c1ccccc1	26.2	14.4	nt	19.8	18.4
CC(=O)Nc1ccc(S(=O)(=O)n2cnc3cc(C)c(C)cc32)cc1	11.9	104.4*	92.1*	-0.8	6.8
CCC(C)(C)NC(=O)/C=C/c1ccc(OC)c(S(=O)(=O)N2CCOCC2)c1	24.5	17.7	42.5*	12.4	19.6
Cc1nnc2sc(SCC(=O)Nc3nccs3)nn2c1=O	25.2	11.6	2.4	18.6	27.6
Cc1ccc(-n2nc(CN3CCOCC3)c(-c3ccccc3)c2N)cc1Cl	12.2	-15.3	-11.4	3.9	0.5
O=C(COC(=O)Cn1cnc2ccccc2c1=O)Nc1cc(Cl)ccc1[N+](=O)[O-]	10.1	65.0*	-7.9	8.9	4.4
COc1ccc(C(=O)C(Sc2nnc(C)c(=O)[nH]2)c2ccc(OC)cc2)cc1 (stereo unspecified)	6.4	-0.9	-0.5	-0.2	22.3
Cc1sc2ncnc(OCC(=O)NC(C)C)c2c1C	12.9	5.0	-3.6	0.4	8.4
O=C(OCC(=O)N1CCc2ccccc2C1)c1cccc([N+](=O)[O-])c1	3.6	-7.3	27.0	-3.1	27.8
Nc1[nH]n2c(=O)cc(-c3ccccc3)nc2c1N=Nc1ccc2c(c1)OCO2	29.9	1.8	12.1	13.9	-95.4
Cc1cc(OC(=O)c2c(F)cc(F)cc2F)nc(C)n1	13.2	-6.6	-6.6	2.5	14.6
Cn1c(=O)c2c(nc(Sc3ncnn3CC(=O)N3CCOCC3)n2C)n(C)c1=O	4.3	-2.6	2.2	1.4	-5.8
CC1CCC(NC(=O)C2c3ccccc3C(=O)N2Cc2cccs2)CC1 (stereo unspecified)	18.2	17.3	44.0*	3.8	31.7
SMILES	FXIIa inh	Thrombin inh	KLK5 inh	FXIa inh	Calpain2 inh
Cc1ccc(C(=O)NCCNc2ccc(Cl)cc2[N+](=O)[O-])o1	59.9*	-1.8	7.0	-1.3	27.0
CCCC(=O)Nc1ccc(Sc2ccc([N+](=O)[O-])cc2)cc1	14.2	-6.0	-18.1	12.1	58.0*
Fc1cc(F)c2nc(N3CCCC3)sc2c1	102.6*	0.9	36.0	32.0	15.4
O=C(NCc1ccccc1)N1CCOCC1	8.3	0.5	2.7	5.1	31.3
CCCCc1[nH]c(=O)c(C#N)c2c1CSC(C)(C)C2	4.3	-8.4	-37.7	-3.2	-114.5
O=C(Oc1ccccc1C(=O)N1CCOCC1)c1ccccc1	21.2	2.6	-1.8	8.2	-12.8
CC(C)CCNC(=O)C(=O)Nc1ccccc1	10.8	-9.4	-0.4	-1.8	-16.1
CSCCC(NS(=O)(=O)c1ccc(C)cc1)C(=O)NC1CCCCC1 (stereo unspecified)	10.0	-1.3	-0.5	1.2	-12.2
CC(C)=CC1C(C(=O)Nc2ccc(Br)cn2)C1(C)C (stereo unspecified)	3.3	13.1	-7.0	-7.1	52.6*
COC(=O)c1ccc(NC(=O)c2snnc2-c2ccccc2)cc1	-3.6	-0.8	-22.4	-6.5	17.6
COc1ccccc1N(C1=NCCCS1)S(=O)(=O)c1ccc(C(C)(C)C)cc1	9.4	1.8	22.0	3.3	30.4
COC(=O)c1ccc(C(=O)OC)c(NC(=S)N2CCN(c3ccccn3)CC2)c1	11.5	2.0	2.8	2.0	-4.2
Cc1cc(NC(=O)c2coc(=O)c(Br)c2)ccc1C(C)C	5.8	-3.1	-8.2	5.5	41.1
CCc1cccc(CC)c1N(COC)C(=O)Cn1c(CO)nc2ccccc21	43.4*	-1.2	4.1	8.4	20.0
CC(C)Oc1cc(N)c(Cl)cc1Cl	-6.6	-1.9	-6.6	-0.1	0.2
COc1ccc(CCCc2nnc(SCC(=O)Nc3ccc(C)c(C)c3)o2)cc1	6.2	-10.2	-23.6	-1.0	60.5*
CCOC(=O)c1ccc(NC(=O)Cn2c(-c3nonc3N)nc3ccccc32)cc1	9.9	nt	4.7	4.2	58.9*
COCc1nnc(NC(=O)c2ccc(NC(=O)C(C)C)cc2)s1	23.4	4.8	-0.4	7.5	-14.1
COc1ccc(NC(=O)c2ccc(Cn3cc(Cl)cn3)cc2)cc1	6.9	-5.8	-1.1	-2.5	-24.8
COc1cccc(CNc2ccc([N+](=O)[O-])c(NCC(=O)O)n2)c1	10.2	5.3	-5.1	-0.8	88.8*
Cc1ccc(CNC(=O)c2oc3ccc(S(=O)(=O)N4CCOCC4)cc3c2C)cc1	11.1	3.4	4.4	0.0	56.8*
CCCOC1CCCN(C(=O)CCc2nnc(CCCCc3ccccc3)o2)C1 (stereo unspecified)	3.9	-4.8	nt	-1.1	0.1
Cc1cc(NC(=O)c2ccc([N+](=O)[O-])cc2)n(C)n1	3.3	-2.5	-3.7	-3.2	-21.7
O=C1C=C(NCc2ccc(Cl)c(Cl)c2)CC1	6.0	-3.4	-4.3	-4.4	-17.5
CC(=O)Nc1cccc(C(=O)/C=C/c2ccc(C)cc2)c1	32.1	17.5	61.4*	9.8	17.3
O=[N+]([O-])c1ccc(NC(=S)NCCc2ccccc2)cc1	16.9	4.4	-17.9	6.5	10.7
CCn1cc(C(=O)NCc2cccnc2)c(=O)c2cc(F)c(N3CCN(C(=O)c4ccco4)CC3)cc21	41.3*	1.1	4.1	15.1	-254.7
